Assay results: ChEMBL document CHEMBL4340558, “Synthesis, biological evaluation, and molecular docking study of sulfonate derivatives as nucleotide pyrophosphatase/phosphodiesterase (NPP) inhibitors” (Bioorg Med Chem, 2019)

Key:
[1] = biological target: T1, Ectonucleotide pyrophosphatase/phosphodiesterase family member 1 (Homo sapiens, UniProt P22413); experiment: Inhibition of human NPP1 expressed in African green monkey COS7 cell membranes pre-incubated for 10 mins before pNP-TMP substrate addition and further incubated for 15 mins by colorimetric method
T1 sequence (P22413 whole entry): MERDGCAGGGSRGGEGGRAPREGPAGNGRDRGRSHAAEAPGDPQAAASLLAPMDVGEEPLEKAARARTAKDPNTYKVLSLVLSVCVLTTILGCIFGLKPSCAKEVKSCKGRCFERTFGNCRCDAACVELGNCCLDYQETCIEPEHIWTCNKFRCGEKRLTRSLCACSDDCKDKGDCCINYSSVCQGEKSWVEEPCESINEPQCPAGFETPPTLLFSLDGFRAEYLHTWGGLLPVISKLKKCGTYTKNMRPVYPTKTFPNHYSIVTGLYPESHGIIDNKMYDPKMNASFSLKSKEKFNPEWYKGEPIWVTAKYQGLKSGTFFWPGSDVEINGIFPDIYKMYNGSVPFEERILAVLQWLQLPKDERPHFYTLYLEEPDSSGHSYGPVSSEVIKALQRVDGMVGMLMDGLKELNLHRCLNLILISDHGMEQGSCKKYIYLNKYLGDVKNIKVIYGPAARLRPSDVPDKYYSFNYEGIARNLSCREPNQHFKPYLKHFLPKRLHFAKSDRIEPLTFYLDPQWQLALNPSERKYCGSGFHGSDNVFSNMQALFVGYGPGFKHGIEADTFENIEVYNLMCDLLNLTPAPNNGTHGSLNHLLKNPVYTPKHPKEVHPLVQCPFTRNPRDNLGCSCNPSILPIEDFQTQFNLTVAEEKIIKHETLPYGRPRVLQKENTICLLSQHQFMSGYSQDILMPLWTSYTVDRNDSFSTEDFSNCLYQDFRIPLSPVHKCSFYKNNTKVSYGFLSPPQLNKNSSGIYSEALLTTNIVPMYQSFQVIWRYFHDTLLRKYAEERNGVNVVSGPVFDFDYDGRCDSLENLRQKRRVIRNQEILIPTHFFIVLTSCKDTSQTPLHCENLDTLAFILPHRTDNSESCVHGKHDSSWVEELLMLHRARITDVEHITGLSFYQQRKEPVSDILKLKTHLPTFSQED

Autotaxin [2] = biological target: T2, Autotaxin (Homo sapiens, UniProt Q13822); experiment: Inhibition of human NPP2 expressed in African green monkey COS7 cell membranes pre-incubated for 5 mins before pNP-TMP substrate addition and further incubated for 35 mins by colorimetric method
How it was run: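 Colorimetric assay in 50 mM Tris-HCl, 5 mM MgCl2, 0.1 mM ZnCl2, pH 9.5, at 37 °C. Enzyme amounts: NPP1 35 ng, NPP2 338 ng, NPP3 37 ng. Pre-read at 405 nm was taken, then pNP-TMP was added: 400 µM for NPP1, 500 µM for NPP2, 600 µM for NPP3. A second 405 nm read followed. Runs were in triplicate. IC50 came from serial dilutions by non-linear curve fitting.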

[3] = biological target: T3, Ectonucleotide pyrophosphatase/phosphodiesterase family member 3 (Homo sapiens, UniProt O14638); experiment: Inhibition of human NPP3 expressed in African green monkey COS7 cell membranes pre-incubated for 10 mins before pNP-TMP substrate addition and further incubated for 15 mins by colorimetric method
T3 sequence (O14638 whole entry): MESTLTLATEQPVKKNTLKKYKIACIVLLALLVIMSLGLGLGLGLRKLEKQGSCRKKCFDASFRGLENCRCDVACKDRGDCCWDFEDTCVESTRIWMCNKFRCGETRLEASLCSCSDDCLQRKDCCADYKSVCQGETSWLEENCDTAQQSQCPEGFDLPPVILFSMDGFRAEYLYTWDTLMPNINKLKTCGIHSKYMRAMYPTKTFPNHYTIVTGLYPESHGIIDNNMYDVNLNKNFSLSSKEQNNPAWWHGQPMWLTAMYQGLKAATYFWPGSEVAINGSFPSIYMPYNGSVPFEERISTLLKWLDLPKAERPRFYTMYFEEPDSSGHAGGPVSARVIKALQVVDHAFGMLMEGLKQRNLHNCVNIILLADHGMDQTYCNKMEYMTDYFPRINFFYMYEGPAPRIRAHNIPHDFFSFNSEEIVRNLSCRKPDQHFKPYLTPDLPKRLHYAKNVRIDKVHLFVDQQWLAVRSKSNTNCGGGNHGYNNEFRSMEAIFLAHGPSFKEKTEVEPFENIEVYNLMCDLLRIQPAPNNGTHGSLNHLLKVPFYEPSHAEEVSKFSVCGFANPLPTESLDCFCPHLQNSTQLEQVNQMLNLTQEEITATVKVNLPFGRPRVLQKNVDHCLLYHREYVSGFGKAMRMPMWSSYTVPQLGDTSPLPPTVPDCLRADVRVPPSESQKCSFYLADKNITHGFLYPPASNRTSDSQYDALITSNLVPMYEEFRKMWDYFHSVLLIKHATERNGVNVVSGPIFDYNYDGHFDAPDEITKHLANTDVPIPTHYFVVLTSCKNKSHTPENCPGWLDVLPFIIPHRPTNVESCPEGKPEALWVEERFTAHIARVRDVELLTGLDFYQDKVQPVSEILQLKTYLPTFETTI

Autotaxin [4] = biological target: T2, Autotaxin; experiment: Inhibition of human NPP2 expressed in African green monkey COS7 cell membranes pre-incubated for 5 mins before pNP-TMP substrate addition and further incubated for 35 mins by colorimetric method relative to untreated control; design: concentration or dose not given beside the values
How it was run: (§1)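 Single-point screen at 100 µM test compound, added from a 1 mM stock in 10% DMSO. Buffer was 50 mM Tris-HCl, 5 mM MgCl2, 0.1 mM ZnCl2, pH 9.5, at 37 °C. pNP-TMP substrate was 400 µM for NPP1, 500 µM for NPP2, 600 µM for NPP3. Absorbance at 405 nm was read before and after substrate addition. Percent inhibition was determined in triplicate.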

[5] = biological target: T4, Ectonucleotide pyrophosphatase/phosphodiesterase family member 1 (Homo sapiens) (UniProt P22413); experiment: Inhibition of human NPP1 expressed in African green monkey COS7 cell membranes pre-incubated for 10 mins before pNP-TMP substrate addition and further incubated for 15 mins by colorimetric method relative to untreated control; design: concentration or dose not given beside the values; how it was run: as §1
T4 sequence (whole entry): T1 sequence (P22413 whole entry)

[6] = biological target: T5, Ectonucleotide pyrophosphatase/phosphodiesterase family member 3 (Homo sapiens) (UniProt O14638); experiment: Inhibition of human NPP3 expressed in African green monkey COS7 cell membranes pre-incubated for 10 mins before pNP-TMP substrate addition and further incubated for 15 mins by colorimetric method relative to untreated control; design: concentration or dose not given beside the values; how it was run: as §1
T5 sequence (whole entry): T3 sequence (O14638 whole entry)

## Cc1ccc(S(=O)(=O)Oc2ccc(NC(=O)C3CCCC3)cc2)cc1
[1]
  IC50: 8140 nM
Autotaxin [2]
  IC50: 13600 nM
[3]
  IC50: 856 nM

## CC(C)(C)c1ccc(S(=O)(=O)Oc2ccc(NC(=O)c3ccc(Cl)cc3)cc2)cc1
[1]
  IC50: 1800 nM
[3]
  IC50: 1520 nM
Autotaxin [4]
  inhibition: 31%

## O=C(Nc1ccc(OS(=O)(=O)c2ccccc2)cc1)C1CCCCC1
[1]
  IC50: 11800 nM
Autotaxin [2]
  IC50: 23800 nM
[3]
  IC50: 1080 nM

## Cc1ccc(S(=O)(=O)Oc2ccc(NC(=O)c3ccc4ccccc4c3)cc2)cc1
Autotaxin [2]
  IC50: 7990 nM
[5]
  inhibition: 24%
[6]
  inhibition: 23%

## Cc1ccc(S(=O)(=O)Oc2ccc(NC(=O)c3ccc(Cl)cc3)cc2)cc1
[1]
  IC50: 1440 nM
Autotaxin [2]
  IC50: 7690 nM
[3]
  IC50: 1620 nM

## CCCS(=O)(=O)Oc1ccc(NC(=O)C2CCCCC2)cc1
[1]
  IC50: 3460 nM
Autotaxin [2]
  IC50: 26200 nM
[3]
  IC50: 2410 nM

## O=C(Nc1ccc(OS(=O)(=O)c2cccc3cccnc23)cc1)c1ccc2ccccc2c1
Autotaxin [2]
  IC50: 2460 nM
[5]
  inhibition: 37%
[6]
  inhibition: 42%

## O=C(Nc1ccc(OS(=O)(=O)c2ccccc2)cc1)C1CCCCCC1
[1]
  IC50: 13800 nM
[3]
  IC50: 6600 nM
Autotaxin [4]
  inhibition: 28%

## Cc1ccc(S(=O)(=O)Oc2ccc(NC(=O)C3CCCCCC3)cc2)cc1
[1]
  IC50: 422 nM
[3]
  IC50: 255 nM
Autotaxin [4]
  inhibition: 24%

## O=C(Nc1ccc(OS(=O)(=O)c2ccc(F)cc2)cc1)C1CCCCC1
[1]
  IC50: 564 nM
[3]
  IC50: 254 nM
Autotaxin [4]
  inhibition: 37%

## O=C(Nc1ccc(OS(=O)(=O)c2ccc(F)cc2)cc1)C1CCCCCC1
Autotaxin [2]
  IC50: 4940 nM
[3]
  IC50: 2270 nM
[5]
  inhibition: 39.3%

## CS(=O)(=O)Oc1ccc(NC(=O)C2CCCCC2)cc1
[1]
  IC50: 1920 nM
[3]
  IC50: 1350 nM
Autotaxin [4]
  inhibition: 33%

## CCS(=O)(=O)Oc1ccc(NC(=O)C2CCCCC2)cc1
[1]
  IC50: 1630 nM
Autotaxin [2]
  IC50: 1820 nM
[3]
  IC50: 369 nM

## O=C(Nc1ccc(OS(=O)(=O)c2ccc(C(F)(F)F)cc2)cc1)C1CCCCCC1
[1]
  IC50: 431 nM
[3]
  IC50: 2580 nM
Autotaxin [4]
  inhibition: 34%

## O=C(Nc1ccc(OS(=O)(=O)c2ccccc2)cc1)c1ccc(Cl)cc1
[1]
  IC50: 9610 nM
Autotaxin [2]
  IC50: > 100000 nM
[3]
  IC50: 2770 nM

## O=C(Nc1ccc(OS(=O)(=O)c2ccc(F)cc2)cc1)C1CCCC1
[1]
  IC50: 5760 nM
Autotaxin [2]
  IC50: 1470 nM
[3]
  IC50: 1010 nM

## O=C(Nc1ccc(OS(=O)(=O)c2ccc(C(F)(F)F)cc2)cc1)c1ccc2ccccc2c1
[1]
  IC50: 1120 nM
[3]
  IC50: 5430 nM
Autotaxin [4]
  inhibition: 22%

## CC(C)c1cc(C(C)C)c(S(=O)(=O)Oc2ccc(NC(=O)c3ccc4ccccc4c3)cc2)c(C(C)C)c1
[1]
  IC50: 3430 nM
[3]
  IC50: 2890 nM
Autotaxin [4]
  inhibition: 42%

## O=C(Nc1ccc(OS(=O)(=O)c2ccc(F)cc2)cc1)c1ccc2ccccc2c1
[1]
  IC50: 1490 nM
[3]
  IC50: 13500 nM
Autotaxin [4]
  inhibition: 33%

## CC(C)(C)c1ccc(S(=O)(=O)Oc2ccc(NC(=O)C3CCCCC3)cc2)cc1
[1]
  IC50: 2550 nM
[3]
  IC50: 807 nM
Autotaxin [4]
  inhibition: 39%

## O=C(Nc1ccc(OS(=O)(=O)c2ccc(F)cc2)cc1)c1ccc(Cl)cc1
[1]
  IC50: 2900 nM
Autotaxin [2]
  IC50: 19900 nM
[6]
  inhibition: 46%

## O=C(Nc1ccc(OS(=O)(=O)c2ccc(C(F)(F)F)cc2)cc1)c1ccc(Cl)cc1
[1]
  IC50: 21600 nM
Autotaxin [2]
  IC50: 1070 nM
[3]
  IC50: 3420 nM

## O=C(Nc1ccc(OS(=O)(=O)c2ccc(C(F)(F)F)cc2)cc1)C1CCCC1
[1]
  IC50: 1130 nM
Autotaxin [2]
  IC50: 659 nM
[3]
  IC50: 3960 nM

## O=C(Nc1ccc(OS(=O)(=O)c2ccc(C(F)(F)F)cc2)cc1)C1CCCCC1
[1]
  IC50: 387 nM
Autotaxin [2]
  IC50: 1600 nM
[3]
  IC50: 1790 nM

## O=C(Nc1ccc(OS(=O)(=O)c2ccccc2)cc1)C1CCCC1
[1]
  IC50: 46700 nM
[3]
  IC50: 1720 nM
Autotaxin [4]
  inhibition: 38%

## O=C(Nc1ccc(OS(=O)(=O)c2ccccc2)cc1)C1CCCCCCC1
Autotaxin [2]
  IC50: 65400 nM
[5]
  inhibition: 45%
[6]
  inhibition: 47%

## CC(C)(C)c1ccc(S(=O)(=O)Oc2ccc(NC(=O)C3CCCC3)cc2)cc1
[1]
  IC50: 1650 nM
[3]
  IC50: 2680 nM
Autotaxin [4]
  inhibition: 42%

## Cc1ccc(S(=O)(=O)Oc2ccc(NC(=O)C3CCCCCCC3)cc2)cc1
Autotaxin [2]
  IC50: 80300 nM
[5]
  inhibition: 43%
[6]
  inhibition: 35%

## CC(C)(C)c1ccc(S(=O)(=O)Oc2ccc(NC(=O)c3ccc4ccccc4c3)cc2)cc1
[1]
  IC50: 2190 nM
Autotaxin [4]
  inhibition: 38%
[6]
  inhibition: 49%

## CC(C)c1cc(C(C)C)c(S(=O)(=O)Oc2ccc(NC(=O)c3ccc(Cl)cc3)cc2)c(C(C)C)c1
[1]
  IC50: 975 nM
[3]
  IC50: 1200 nM
Autotaxin [4]
  inhibition: 24%

## O=C(Nc1ccc(OS(=O)(=O)c2ccccc2)cc1)c1ccc2ccccc2c1
[1]
  IC50: 9300 nM
Autotaxin [2]
  IC50: 28000 nM
[3]
  IC50: 20500 nM

## CC(C)(C)c1ccc(S(=O)(=O)Oc2ccc(NC(=O)C3CCCCCC3)cc2)cc1
[1]
  IC50: 1490 nM
Autotaxin [2]
  IC50: 3910 nM
[3]
  IC50: 47000 nM
